# Assay results reported in ChEMBL document CHEMBL1149788, “Synthesis and biochemical evaluation of guanidino-alkyl-ribitol derivatives as nucleoside hydrolase inhibitors” (Eur J Med Chem, 2008).
# Assays:
# IAG-nucleoside hydrolase = target: T1, IAG-nucleoside hydrolase (Trypanosoma vivax, UniProt Q9GPQ4); experiment: Inhibition of Trypanosoma vivax IAG-nucleoside hydrolase expressed in Escherichia coli WK6
# T1 sequence (Q9GPQ4 whole entry): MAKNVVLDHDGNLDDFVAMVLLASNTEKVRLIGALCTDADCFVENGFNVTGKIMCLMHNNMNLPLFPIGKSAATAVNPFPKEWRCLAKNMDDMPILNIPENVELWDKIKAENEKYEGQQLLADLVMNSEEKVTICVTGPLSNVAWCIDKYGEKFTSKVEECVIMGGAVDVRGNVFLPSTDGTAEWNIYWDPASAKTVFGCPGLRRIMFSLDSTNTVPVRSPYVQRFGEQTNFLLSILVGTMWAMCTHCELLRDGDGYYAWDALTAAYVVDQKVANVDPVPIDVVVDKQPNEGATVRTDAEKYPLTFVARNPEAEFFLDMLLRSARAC
# Method in brief: (§1)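 His6-tagged enzyme purified by Ni-NTA then Superdex-200 gel filtration; concentration per monomer from ε280 47752 M⁻¹ cm⁻¹. Initial rates of hydrolysis of fixed p-nitrophenyl-β-D-ribofuranoside at ≥5 inhibitor concentrations, 50 mM phosphate pH 7.0, 35 °C. p-Nitrophenolate release read at 400 nm (ε 12 mM⁻¹ cm⁻¹). Ki from competitive-inhibition fit via Dixon plot (1/vi vs I).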
# [1] = target: T2, IAG-nucleoside hydrolase (Trypanosoma vivax) (UniProt Q9GPQ4); experiment: Binding affinity to Trypanosoma vivax IAG-nucleoside hydrolase; method in brief: as §1
# T2 sequence (whole entry): T1 sequence (Q9GPQ4 whole entry)
SMILES,Ki (IAG-nucleoside hydrolase),Activity [1]
NC(=O)[C@@H]1O[C@H](CO)[C@H](O)[C@@H]1O,4500 µM,
NC(N)=NC[C@@H]1O[C@H](CO)[C@@H](O)[C@H]1O,545 µM,
"OCC1[C@@H](O)[C@@H](O)CN1Cc1ccccc1 (single isomer, unassigned)",59 µM,
N=C(N)NCC[C@@H]1N[C@H](CO)[C@@H](O)[C@H]1O,18 µM,
OC[C@H]1NC[C@H](O)[C@@H]1O [IMINORIBITOL],6.1 µM,
N=C(N)c1ccc(CN2C[C@H](O)[C@H](O)[C@H]2CO)cc1,6.7 µM,
NC(N)=NCCC[C@@H]1O[C@H](CO)[C@@H](O)[C@H]1O,677 µM,
C[N+](C)(C)C[C@@H]1O[C@H](CO)[C@@H](O)[C@H]1O,1280 µM,
NC(N)=NCCN1C[C@H](O)[C@H](O)[C@H]1CO,286 µM,
N=C(N)Nc1ccc(CN2C[C@H](O)[C@H](O)[C@H]2CO)cc1,7 µM,
NC(N)=NCC[C@@H]1O[C@H](CO)[C@@H](O)[C@H]1O,309 µM,
CC(C[C@@H]1O[C@H](CO)[C@@H](O)[C@H]1O)N=C(N)N (some centres undefined),685 µM,
O[C@@H]1[C@H](O)[C@H](O)CO[C@H]1O,,148 mM
N=C(N)NCCCN1C[C@H](O)[C@H](O)[C@H]1CO,40 µM,
